Test [1] deals with Escherichia coli. Description: Inhibition of Escherichia coli DNA-gyrase assessed as DNA supercoiling activity. The procedure, abridged:
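Peptide titrated into a fixed amount of enzyme and DNA. Gyrase at 3.4 nM with relaxed DNA substrate (500 ng), 37 °C for 1 h, which fully negatively supercoils the substrate without inhibitor. Value is IC100, the lowest peptide concentration giving complete inhibition of supercoiling.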

The test system of test [2] is Escherichia coli. Description: Inhibition of Escherichia coli topoisomerase 4 assessed as DNA relaxation activity. The procedure, abridged:
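ATP-dependent relaxation assay. Topo IV at 5 nM with supercoiled DNA (400 ng) at 37 °C, with peptide titrated at fixed enzyme and DNA. Value is IC100, the minimum concentration completely inhibiting relaxation.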

Active and inactive are the calls of the source. The calls are words filed in the database; no cut-off is given here.

Take `CC[C@H](C)[C@H](NC(=O)[C@H](CCC(=O)O)NC(=O)[C@H](Cc1c[nH]c2ccccc12)NC(=O)[C@H](Cc1ccccc1)NC(=O)[C@H](CCSC)NC(=O)[C@H](CC(C)C)NC(=O)[C@H](CC(N)=O)NC(=O)[C@@H](NC(=O)[C@H](C)NC(=O)[C@H](CC(N)=O)NC(=O)[C@H](CCCCN)NC(=O)[C@@H](NC(=O)[C@H](CC(=O)O)NC(=O)[C@H](CC(N)=O)NC(=O)[C@H](CCC(=O)O)NC(=O)[C@H](CCCNC(=N)N)NC(=O)[C@H](Cc1cnc[nH]1)NC(=O)[C@H](CO)NC(=O)CCCCCNC(=O)[C@H](CC(C)C)NC(=O)[C@H](CCC(=O)O)NC(=O)[C@H](CCCNC(=N)N)NC(=O)[C@H](CO)NC(=O)[C@@H](NC(=O)[C@H](CCCCN)NC(=O)[C@H](CC(=O)O)NC(=O)[C@H](CO)NC(=O)[C@H](CC(C)C)NC(=O)[C@H](CC(C)C)NC(=O)[C@H](CCCNC(=N)N)NC(=O)CCCCCNC(=O)[C@H](CCCCN)NC(=O)[C@H](Cc1ccc(O)cc1)NC(=O)[C@@H](NC(=O)[C@H](Cc1ccc(O)cc1)NC(=O)[C@@H](NC(=O)[C@H](CCCCN)NC(=O)[C@H](Cc1ccccc1)NC(=O)[C@H](CCC(N)=O)NC(=O)[C@@H](N)CCSC)C(C)C)[C@@H](C)O)C(C)C)[C@@H](C)CC)[C@@H](C)CC)C(=O)O`: in test [1], the outcome was inactive. Further, the IC100 in test [2] was determined as 5 µM.

On to `CC[C@H](C)[C@H](NC(=O)CNC(=O)[C@H](Cc1c[nH]c2ccccc12)NC(=O)[C@H](Cc1ccccc1)NC(=O)[C@H](CCSC)NC(=O)[C@H](CC(C)C)NC(=O)[C@H](CC(N)=O)NC(=O)[C@@H](NC(=O)[C@H](C)NC(=O)[C@H](CC(N)=O)NC(=O)[C@H](CCCCN)NC(=O)[C@@H](NC(=O)[C@H](CC(=O)O)NC(=O)[C@H](CC(N)=O)NC(=O)[C@H](CCC(=O)O)NC(=O)[C@H](CCCNC(=N)N)NC(=O)[C@H](Cc1cnc[nH]1)NC(=O)[C@H](CO)NC(=O)[C@H](CC(C)C)NC(=O)[C@H](CC(=O)O)NC(=O)[C@H](C)NC(=O)[C@@H](NC(=O)[C@H](CCC(=O)O)NC(=O)[C@H](CCC(=O)O)NC(=O)CNC(=O)[C@@H](NC(=O)[C@@H](NC(=O)[C@H](CO)NC(=O)[C@@H](NC(=O)[C@@H]1CCCN1C(=O)[C@@H](NC(=O)[C@H](CO)NC(=O)[C@H](C)NC(=O)[C@@H](N)CCSC)C(C)C)C(C)C)C(C)C)[C@@H](C)CC)C(C)C)[C@@H](C)CC)[C@@H](C)CC)C(=O)O`, for which the result in test [1] and in test [2] was inactive.

Consider `CC[C@H](C)[C@H](NC(=O)CNC(=O)[C@H](Cc1c[nH]c2ccccc12)NC(=O)[C@H](Cc1ccccc1)NC(=O)[C@H](CCSC)NC(=O)[C@H](CC(C)C)NC(=O)[C@H](CC(N)=O)NC(=O)[C@@H](NC(=O)[C@H](C)NC(=O)[C@H](CC(N)=O)NC(=O)[C@H](CCCCN)NC(=O)[C@@H](NC(=O)[C@H](CC(=O)O)NC(=O)[C@H](CC(N)=O)NC(=O)[C@H](CCC(=O)O)NC(=O)[C@H](CCCNC(=N)N)NC(=O)[C@H](Cc1cnc[nH]1)NC(=O)[C@@H](N)CO)[C@@H](C)CC)[C@@H](C)CC)C(=O)O`, for which the IC100 in test [1] was found to be 60 µM; in test [2], 15 µM.

As to `CC[C@H](C)[C@H](NC(=O)CNC(=O)[C@H](Cc1c[nH]c2ccccc12)NC(=O)[C@H](Cc1ccccc1)NC(=O)[C@H](CCSC)NC(=O)[C@H](CC(C)C)NC(=O)[C@H](CC(N)=O)NC(=O)[C@@H](NC(=O)[C@H](C)NC(=O)[C@H](CC(N)=O)NC(=O)[C@H](CCCCN)NC(=O)[C@@H](NC(=O)[C@H](CC(=O)O)NC(=O)[C@H](CC(N)=O)NC(=O)[C@H](CCC(=O)O)NC(=O)[C@H](CCCNC(=N)N)NC(=O)[C@H](Cc1cnc[nH]1)NC(=O)[C@H](CO)NC(=O)CCCCCNC(=O)[C@H](CCCCN)NC(=O)[C@H](Cc1ccc(O)cc1)NC(=O)[C@@H](NC(=O)[C@H](Cc1ccc(O)cc1)NC(=O)[C@@H](NC(=O)[C@H](CCCCN)NC(=O)[C@H](Cc1ccccc1)NC(=O)[C@H](CCC(N)=O)NC(=O)[C@@H](N)CCSC)C(C)C)[C@@H](C)O)[C@@H](C)CC)[C@@H](C)CC)C(=O)O`, the IC100 in test [1] turned out to be 40 µM; in test [2] it was 15 µM.

On to `CC[C@H](C)[C@H](NC(=O)CNC(=O)[C@H](Cc1c[nH]c2ccccc12)NC(=O)[C@H](Cc1ccccc1)NC(=O)[C@H](CCSC)NC(=O)[C@H](CC(C)C)NC(=O)[C@H](CC(N)=O)NC(=O)[C@@H](NC(=O)[C@H](C)NC(=O)[C@H](CC(N)=O)NC(=O)[C@H](CCCCN)NC(=O)[C@@H](NC(=O)[C@H](CC(=O)O)NC(=O)[C@H](CC(N)=O)NC(=O)[C@H](CCC(=O)O)NC(=O)[C@H](CCCNC(=N)N)NC(=O)[C@H](Cc1cnc[nH]1)NC(=O)[C@H](CO)NC(=O)CCCCCNC(=O)[C@H](CC(C)C)NC(=O)[C@H](CCC(=O)O)NC(=O)[C@H](CCCNC(=N)N)NC(=O)[C@H](CO)NC(=O)[C@@H](NC(=O)[C@H](CCCCN)NC(=O)[C@H](CC(=O)O)NC(=O)[C@H](CO)NC(=O)[C@H](CC(C)C)NC(=O)[C@H](CC(C)C)NC(=O)[C@H](CCCNC(=N)N)NC(=O)CCCCCNC(=O)[C@H](CCCCN)NC(=O)[C@H](Cc1ccc(O)cc1)NC(=O)[C@@H](NC(=O)[C@H](Cc1ccc(O)cc1)NC(=O)[C@@H](NC(=O)[C@H](CCCCN)NC(=O)[C@H](Cc1ccccc1)NC(=O)[C@H](CCC(N)=O)NC(=O)[C@@H](N)CCSC)C(C)C)[C@@H](C)O)C(C)C)[C@@H](C)CC)[C@@H](C)CC)C(=O)O`, for which the IC100 in test [1] came to 10 µM; in test [2] it was 5 µM.

The values are drawn from ChEMBL document CHEMBL1152267, “Peptides based on CcdB protein as novel inhibitors of bacterial topoisomerases” (Bioorg Med Chem Lett, 2008).
